Holding throughout (assay type): functional
Assay [1] deals with Rattus norvegicus. As to the kind of experiment: The mean increase in paw volume was compared between drug treated groups and placebo to calculate the percent inhibition in rats at 0.08 mmol/kg by carrageenan Edema Assay; 0-19.
In assay [2] the test system is Rattus norvegicus. As to the kind of experiment: The mean increase in paw volume was compared between drug treated groups and placebo to calculate the percent inhibition in rats at 0.02 mmol/kg by carrageenan Edema Assay 0-19.
Assay [3] concerns Rattus norvegicus. Description: Ulcerogenicity was measured in intestine during the 3 week adjuvant arthritis test, no of animals with ulcers out of 8 animals tested at 0.16 mM/kg (49.4 mg) was reported. In a few lines: (§1)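 Male Sprague-Dawley rats (200–230 g) were injected in the plantar tissue of one hind paw with 0.1 mL of 0.6% M. butyricum suspension in heavy mineral oil. Daily oral gavage began on the day of adjuvant injection and ran for the 21 days, with drug suspended in 1% gum tragacanth or a corn oil-water emulsion. At the end the rats were sacrificed and the small intestine and stomach were examined for ulcers. Results are given as animals with ulcers/animals tested.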

Assay [4] deals with Rattus norvegicus. As to the kind of experiment: Ulcerogenicity was measured in stomach during the 3 week adjuvant arthritis test, no of animals with ulcers out of 8 animals tested at 0.16 mM/kg (49.4 mg) was reported. The essentials: as §1
Assay [5] has as its system Rattus norvegicus. As to the kind of experiment: Potency relative to phenylbutazone at 0.08 mM/kg.
The test system of assay [6] is Rattus norvegicus. Description: The percent inhibition was calculated from the average differences in hind paw volume between the adjuvant injected controls and the adjuvant-injected medicated rats at 0.08 mmol/kg; 60-69. The note with it: Rattus norvegicus.
The subject of assay [7] is Rattus norvegicus. Description: The mean increase in paw volume was compared between drug treated groups and placebo to calculate the percent inhibition in rats at 0.02 mmol/kg by carrageenan Edema Assay; 30-39. Conditions: Rattus norvegicus.
Assay [8] has as its system Rattus norvegicus. As to the kind of experiment: Ulcerogenicity was measured in stomach during the 3 week adjuvant arthritis test, no of animals with ulcers out of 8 animals tested at 0.08 mM/kg (24.7 mg) was reported. In a few lines:
as §1

Assay [9] relates to Rattus norvegicus. As to the kind of experiment: Ulcerogenicity was measured in intestine during the 3 week adjuvant arthritis test, no of animals with ulcers out of 8 animals tested at 0.08 mM/kg (24.7 mg) was reported. The essentials:
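In the 21-day adjuvant arthritis model, male Sprague-Dawley rats (200–230 g) received an M. butyricum mineral-oil suspension into one hind paw. They were dosed daily by gavage from the day of injection. At the end of the study the rats were killed, and the small intestines were examined for ulcers. Results are given as the number of ulcerated animals over the number tested.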

Assay [10] relates to Rattus norvegicus. As to the kind of experiment: Antiinflammatory efficacy is measured by the percent inhibition of paw volume during the 3 week adjuvant arthritis test at 0.08 mM/kg(24.7 mg). In a few lines:
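Male Sprague-Dawley rats (200–230 g) were used in groups of eight. Each received 0.1 mL of 0.6% M. butyricum in heavy mineral oil into the plantar tissue of one hind paw. Daily oral gavage in 1% gum tragacanth or corn oil-water emulsion began on the injection day and ran 21 days. Total hind paw volume was measured by mercury displacement, and inhibition was taken versus vehicle-treated adjuvant controls.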

The species entered for assay [11] is Rattus norvegicus. Description: Compound was evaluated for highest non-ulcerogenic dose (less than 50% ulcer incidence). The note with it: read-out: ED50. In a few lines:
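Taken from the 21-day adjuvant arthritis test in male Sprague-Dawley rats dosed orally each day from the day of adjuvant injection. Small intestines and stomachs were examined for ulceration at the end. The value is the highest dose giving less than 50% ulcer incidence.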

For assay [12], the system named is Rattus norvegicus. Description: Antiinflammatory efficacy is measured by the weight gain in rats during the 3 week adjuvant arthritis test at 0.08 mM/kg(24.7 mg). The essentials: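 Rats were adjuvant-injected (M. butyricum in mineral oil, one hind paw) or given a mineral-oil placebo. They were dosed by gavage daily for 21 days from the injection day, with vehicle only for both control groups, then weighed at the end. Weight gain % = (treated − adjuvant control)/(negative control − adjuvant control) × 100.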

On to `CC(CN1CCCC1CC1CCCCC1)c1cccc(C(O)c2ccccc2)c1` (configuration not stated), for which the inhibition in vivo at 80 µmol/kg in assay [1] is 0%.
`O=C(c1ccccc1)c1cccc(CCN2CCOCC2)c1`: in assay [2], the inhibition in vivo at 20 µmol/kg is 0%.
Consider `CC(CN1CCOCC1)c1cccc(C(=O)c2ccccc2)c1` (configuration not stated), for which the Ulcerogenic index in assay [3] stood at 3; in [4], 1; in assay [8] it was 0; in assay [9], 1. In addition, the Relative potency in assay [5] is listed as 8.6%. In assay [6], the inhibition in vivo at 80 µmol/kg is 80%. The inhibition in vivo at 20 µmol/kg in [7] was 30%. In assay [10], the Inhibition is on record as 82%. In assay [11], the highest non-ulcerogenic dose was 8 µmol/kg. Further, the Weight gain in [12] was 66%.

The values are drawn from ChEMBL document CHEMBL1122782, “Bulky amine analogues of ketoprofen: potent antiinflammatory agents” (J Med Chem, 1984).
